{"source": "paper PMC10993231", "about": "(RSC Advances, 2024)", "assay": "Stability of radiolabeled peptide in human plasma", "format": "in vitro ADME", "settings": "37 °C, TLC read-out", "in_short": "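The peptide was dissolved in DMSO and diluted with water, then iodinated with 131I (3 mCi) and chloramine-T in 0.05 mol L−1 PBS, pH 7.4. The mixture was vortexed 2 min at room temperature and the reaction stopped with sodium metabisulfite. The 131I-peptide was incubated with human plasma at 37 °C for up to 72 h to gauge proteolytic degradation.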"}
{"substance": "^131I-cWIWLYA (head to tail)", "values": [{"measurement": "Radioactivity remaining after incubation in human plasma", "setting": "5 h incubation", "result": "> 90", "unit": "%"}, {"measurement": "Radioactivity remaining after incubation in human plasma", "setting": "72 hours incubation", "result": 57.5, "unit": "%"}]}
